Compound activity from PubChem BioAssay.
PAFAH2 inh = inhibitors of human PAFAH2 | 340,000 tested, 0.99% active | inhibition, % at 3.39 µM | recombinant PAFAH2, FP-rhodamine activity probe, fluorescence polarization | Q99487;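 active = inhibition above the mean over all tested compounds plus 3 SD, cut at about 30% in these data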;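 also: inhibitors block probe labeling of enzyme so polarization drops; 0% = enzyme with DMSO and 100% = wells lacking PAFAH2 protein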
ABHD4 inh = inhibitors of mouse ABHD4. inhibition, % at 8.92 µM. purified mABHD4, FP-Rh probe fluorescence polarization. 370,000 tested, 0.54% active;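 active = inhibition exceeding the mean over every tested compound plus 3 SD, cut at about 30% in these data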;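 also: 0% = plate median of compound wells and 100% = S159A mutant with DMSO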
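Material: mouse ABHD4 enzyme, wild type; Benchmarks: S159A mutant high control, sample median low control; Buffer or medium: HEPES pH 7.0, NaCl, Pluronic buffer; Signal: fluorescence polarization; Read-out: percent inhibition of probe binding, normalized to plate controls; Timing: pre-incubation 45 min, probe exposure 60 min, at 25 °C; Dosing: 8.92 µM, single dose.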
HTRA1 inhibitor = HTRA1 (human) protease inhibition; Q92743; recombinant HTRA1, FP-rhodamine activity-based probe, fluorescence polarization; inhibition, % at 5.96 µM; 340,000 tested, 0.5% active; AID 504803; in the data active = inhibition above about 36%;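 also: 0% = enzyme with DMSO and 100% = wells lacking enzyme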
PAFAH1B2 inh = PAFAH1B2 (human) inhibition; 340,000 tested, 1.2% active; recombinant PAFAH1B2, FP-rhodamine activity probe, fluorescence polarization; AID 492953; inhibition, % at 3.39 µM; P68402;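 active = inhibition above the mean of all tested compounds plus 3 SD, cut at about 24% in these data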;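 also: 0% = enzyme with DMSO and 100% = wells lacking PAFAH1B2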
Target sequence (P68402 whole entry, looked up): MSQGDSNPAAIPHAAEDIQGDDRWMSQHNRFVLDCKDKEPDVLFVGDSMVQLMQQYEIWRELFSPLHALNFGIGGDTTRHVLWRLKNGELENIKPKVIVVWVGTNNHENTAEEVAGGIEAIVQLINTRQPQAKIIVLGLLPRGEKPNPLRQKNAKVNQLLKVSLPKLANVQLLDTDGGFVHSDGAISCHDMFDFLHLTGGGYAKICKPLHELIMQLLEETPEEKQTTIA
PAFAH1B3 inh = inhibitors of human PAFAH1B3; Q15102; recombinant PAFAH1B3, FP-rhodamine probe, fluorescence polarization; inhibition, % at 3.39 µM; 340,000 tested, 0.28% active;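 active = inhibition above the screen-wide average of all tested compounds plus 3 SD, cut at about 25% in these data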;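 also: 0% = enzyme with DMSO only and 100% = wells lacking PAFAH1B3 protein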
Target sequence (Q15102 whole entry, looked up): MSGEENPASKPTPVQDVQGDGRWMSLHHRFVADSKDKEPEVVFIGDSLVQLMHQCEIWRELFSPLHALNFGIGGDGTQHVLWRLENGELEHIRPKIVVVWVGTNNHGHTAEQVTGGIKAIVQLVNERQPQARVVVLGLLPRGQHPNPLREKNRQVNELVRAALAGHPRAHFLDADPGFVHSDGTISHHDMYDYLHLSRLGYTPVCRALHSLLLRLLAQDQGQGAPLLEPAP
pPAFAH FP inh = inhibitors of human plasma PAF acetylhydrolase (pPAFAH); AID 463082; 330,000 tested, 1.5% active; inhibition, % at 3.39 µM; recombinant pPAFAH, FP-rhodamine probe fluorescence polarization;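 active = inhibition above the mean inhibition across the screen plus 3 SD, cut at about 25% in these data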;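 also: inhibitors block binding of the rhodamine activity-based probe so polarization drops; 0% = enzyme with DMSO and 100% = wells lacking pPAFAH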
PAFAH2 FP conf = PAFAH2 (human) inhibition, confirmed | AID 493030 | recombinant PAFAH2, FP-rhodamine activity probe, fluorescence polarization | 2,300 tested, 65% active | shares compounds with PAFAH2 inh | inhibition, % at 3.39 µM;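 active = mean inhibition over three repeats above a set limit taken from the earlier primary screen, cut at about 30% in these data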;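 also: inhibitor blocks binding of rhodamine activity probe so polarization falls; 0% = enzyme with DMSO and 100% = wells lacking PAFAH2 protein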
* hit, by the source's call. Only some compounds are listed: those with a hit (about 2.8% of all), similar ones and a draw of the others.

Results for O=C(COC(=O)c1cccnc1Cl)NC1CCCCCC1 ?
PAFAH2 inh: 73.3*; ABHD4 inh: 3.8; HTRA1 inhibitor: 3.6; PAFAH1B2 inh: 5.3; PAFAH1B3 inh: 7.2; pPAFAH FP inh: 8.4; PAFAH2 FP conf: 66.3*

Results for CC1CC1C(=O)OCC(=O)Nc1cccc(Br)c1 (stereo unspecified) ?
PAFAH2 inh: 88.2*; ABHD4 inh: 1.1; HTRA1 inhibitor: -5.5; PAFAH1B2 inh: 3.0; PAFAH1B3 inh: 1.3; PAFAH2 FP conf: 85.1*

What do the screens show for `COc1ccc(/C=C\c2nc(=O)c3ccccc3o2)cc1`?
PAFAH2 inh: 18.0; ABHD4 inh: 0.6; HTRA1 inhibitor: 2.5; PAFAH1B2 inh: 3.8; PAFAH1B3 inh: 5.6

Results for CNc1ccc(C(=O)OCC(=O)NC(=O)NC2CCCC2)cc1[N+](=O)[O-] ?
PAFAH2 inh: 41.4*; ABHD4 inh: -6.9; HTRA1 inhibitor: 12.1; PAFAH1B2 inh: 3.8; PAFAH1B3 inh: -1.2; pPAFAH FP inh: 3.2; PAFAH2 FP conf: 18.0

How did C/C=C/C=C/C(=O)N1C[C@H](C)N(C)C[C@H]1C do in these assays?
ABHD4 inh: -6.7

What do the screens show for `CCOc1cc(C(=O)OCC(=O)Nc2ccc(F)cc2Cl)ccc1OCC(=O)N1CCOCC1`?
PAFAH2 inh: 75.6*; ABHD4 inh: -0.8; HTRA1 inhibitor: -0.6; PAFAH1B2 inh: 3.0; PAFAH1B3 inh: -2.0; PAFAH2 FP conf: 70.6*

What do the screens show for `CCOc1ncccc1C(=O)OCC(=O)NC1CCCCCC1`?
PAFAH2 inh: 84.1*; ABHD4 inh: -0.6; HTRA1 inhibitor: -5.7; PAFAH1B2 inh: 3.5; PAFAH1B3 inh: -2.0; PAFAH2 FP conf: 79.0*

How did O=C(N1CCCCC1)C1(c2ccccc2)CCOCC1 do in these assays?
PAFAH2 inh: 5.5; ABHD4 inh: -2.5; HTRA1 inhibitor: 1.0; PAFAH1B2 inh: 4.5; PAFAH1B3 inh: -1.7; pPAFAH FP inh: -1.5

How did O=C(NCC1CCCO1)NC12CC3CC(CC(C3)C1)C2 (stereo unspecified) do in these assays?
PAFAH2 inh: 33.5*; ABHD4 inh: 6.7; HTRA1 inhibitor: -2.4; PAFAH1B2 inh: 2.2; PAFAH1B3 inh: -0.2; pPAFAH FP inh: 6.0; PAFAH2 FP conf: 26.6

Results for CC1(C)CCCN(C(=O)c2coc(=O)c(Br)c2)C1 ?
PAFAH2 inh: 47.5*; ABHD4 inh: -6.2; HTRA1 inhibitor: -3.2; PAFAH1B2 inh: 7.3; PAFAH1B3 inh: 10.6; PAFAH2 FP conf: 20.6

How did O=C(CCn1nnc2ccccc21)N1CCN(c2ccc(F)cc2)CC1 do in these assays?
ABHD4 inh: 6.8

How did Nc1ccc(C(=O)OCC(=O)Nc2cc([N+](=O)[O-])ccc2F)cc1 do in these assays?
PAFAH2 inh: 82.9*; ABHD4 inh: 0.5; HTRA1 inhibitor: -0.7; PAFAH1B2 inh: 0.5; PAFAH1B3 inh: -6.0; pPAFAH FP inh: 11.8; PAFAH2 FP conf: 82.2*

What do the screens show for `Cc1c(NS(=O)(=O)c2cccc(C(=O)N3CCC(C)CC3)c2)c(=O)n(-c2ccccc2)n1C`?
PAFAH2 inh: 4.9; ABHD4 inh: 2.0; HTRA1 inhibitor: 1.1; PAFAH1B2 inh: 6.1; PAFAH1B3 inh: 7.2; pPAFAH FP inh: -2.3

What do the screens show for `Cc1cccc(C)c1NC(=O)COC(=O)c1ccc(N2CCCC2)c([N+](=O)[O-])c1`?
PAFAH2 inh: 63.1*; ABHD4 inh: -3.4; HTRA1 inhibitor: 2.0; PAFAH1B2 inh: -1.5; PAFAH1B3 inh: -3.0; pPAFAH FP inh: 13.0; PAFAH2 FP conf: 58.9*

Results for NC(=O)c1ccc(NC(=O)COC(=O)c2cc3c(s2)CCC3)cc1 ?
PAFAH2 inh: 11.1; ABHD4 inh: -5.2; HTRA1 inhibitor: -3.0; PAFAH1B2 inh: 0.0; PAFAH1B3 inh: 6.1; pPAFAH FP inh: 7.9

How did CC(C)n1cnc2cc(NCc3ccccc3O)ccc21 do in these assays?
PAFAH2 inh: -0.5; ABHD4 inh: 3.8; HTRA1 inhibitor: 19.9; PAFAH1B2 inh: 9.0; PAFAH1B3 inh: 2.6; pPAFAH FP inh: 2.2

What do the screens show for `O=C1/C(=C/c2ccco2)CCc2ccccc21`?
PAFAH2 inh: 3.9; ABHD4 inh: 18.6; HTRA1 inhibitor: -8.9; PAFAH1B2 inh: -1.4; PAFAH1B3 inh: 6.0; pPAFAH FP inh: 10.9
